Converted amounts (≈) assume the structure as drawn.
Tests used:
Candida albicans [1] = assay: Antibiofilm activity against Candida albicans ATCC 10231 assessed as inhibition of mature biofilm formation by XTT reduction assay; assay type: functional
Method in brief: (§1)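 Biofilm assay after Pierce et al., with compound applied either during biofilm formation or to 24 h pre-formed (mature) biofilm. Read-out is metabolic activity of cells in the biofilm by XTT reduction. BMIC50 is the lowest concentration giving a 50% drop relative to untreated growth control. Tested in triplicate, at least two experiments on separate dates; median reported.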

Candida albicans [2] = assay: Antifungal activity against planktonic form of Candida albicans ATCC 10231 by broth microdilution method; assay type: organism-based; conditions: in vitro
Method in brief: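 CLSI M27-A3 broth microdilution. Cells grown on Sabouraud dextrose agar at 35°C for 24 h; final inoculum 1×10^3–5×10^3 cells/mL. Compounds from DMSO stocks, final DMSO below 1%, final range 256–0.25 µg/mL. Controls were DMSO 1% and fluconazole reference. MIC50 is the lowest concentration giving ≥50% growth inhibition. Three independent experiments in duplicate; median reported.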

Candida albicans [3] = assay: Antibiofilm activity against Candida albicans ATCC 10231 assessed as inhibition of biofilm formation by XTT reduction assay; assay type: functional; method in brief: as §1

SMILES	MBIC50 (Candida albicans [1]) [µg/mL]	MIC50 (Candida albicans [2]) [mg/L]	MBIC50 (Candida albicans [3]) [µg/mL]
NCCc1c[nH]c2ccccc12 [TRYPTAMINE]	>128	> 128	128
Brc1ccccc1CNCCc1c[nH]c2ccccc12	16	128 (≈ 389 µM)	16
O=C(NCCc1c[nH]c2ccccc12)c1ccccn1	32	> 128	32
C(=C\c1ccccc1)/CNCCc1c[nH]c2ccccc12	64	64 (≈ 232 µM)	8
O=C(NCCc1c[nH]c2ccccc12)c1cccnc1 [NICOTREDOLE]	64	> 128	>128
COc1ccc(CNCCc2c[nH]c3ccccc23)cc1[N+](=O)[O-]	32	> 128	128
O=[N+]([O-])c1ccc(CNCCc2c[nH]c3ccccc23)o1	16	> 128	16
CN(C)c1ccc(CNCCc2c[nH]c3ccccc23)cc1	16	> 128	32
O=[N+]([O-])c1cccc(Cl)c1CNCCc1c[nH]c2ccccc12	8	> 128	16
O=C(NCCc1c[nH]c2ccccc12)c1ccc([N+](=O)[O-])o1	16	> 128	128

Source: ChEMBL document CHEMBL4400512, “Searching for new agents active against Candida albicans biofilm: A series of indole derivatives, design, synthesis and biological evaluation” (Eur J Med Chem, 2019)
